# ChEMBL document CHEMBL1240345 (Nat Chem Biol, 2009)
# Calls of active or inactive are those of the source. The calls are words filed in the database; no cut-off is given here.
# What was measured:
# [1] = target: T1, Dual specificity protein phosphatase 6 (Homo sapiens) (UniProt Q16828); test: Inhibition of Dusp6 in 1-cell stage Tg(dusp:EGFP)pt6 zebrafish embryos injected with XFD mRNA assessed as sef gene expression restoring at 5 uM
# T1 sequence (whole entry): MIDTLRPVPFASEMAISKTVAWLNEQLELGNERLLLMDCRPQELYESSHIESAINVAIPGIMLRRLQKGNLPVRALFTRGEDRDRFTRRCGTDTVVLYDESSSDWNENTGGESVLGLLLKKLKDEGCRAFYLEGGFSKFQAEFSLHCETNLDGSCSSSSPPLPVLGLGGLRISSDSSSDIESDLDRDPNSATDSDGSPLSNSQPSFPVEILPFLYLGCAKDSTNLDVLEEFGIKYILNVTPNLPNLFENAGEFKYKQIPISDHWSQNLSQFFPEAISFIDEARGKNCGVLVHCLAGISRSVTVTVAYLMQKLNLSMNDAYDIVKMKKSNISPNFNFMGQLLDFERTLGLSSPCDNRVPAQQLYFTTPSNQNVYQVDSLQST
# Method in brief: (§1)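 Embryos were injected at the 1-2 cell stage with 500 pg of spry4 or XFD mRNA. They were exposed to 5 μM compound at the 1000-cell stage and fixed at shield stage. sef expression was then assessed by in situ hybridization.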
# Danio rerio [2] = species on record: Danio rerio; test: Inhibition of dusp5 gene expression in Tg(dusp:EGFP)pt6 zebrafish embryos; type: functional; conditions: Embryo
# [3] = Increase in transcription factor gata4 gene in Tg(dusp:EGFP)pt6 zebrafish embryo anterior lateral plate mesoderm; type: functional, Danio rerio
# [4] = target: T1, Dual specificity protein phosphatase 6 (Homo sapiens); test: Inhibition of Myc-tagged human Dusp6 expressed in TPA-induced human HeLa cells assessed as decrease in dephosphorylation of pERK measured at 100 uM by immunostaining; type: cell-based
# [5] = target: T1, Dual specificity protein phosphatase 6 (Homo sapiens); test: Inhibition of Dusp6 in 1-somite stage Tg(dusp:EGFP)pt6 zebrafish assessed as increase in dusp6 FGF target gene expression in rhombomere 4 at 10 uM by RT-PCR
# [6] = target: T2, Tyrosine-protein phosphatase non-receptor type 1 (Homo sapiens, UniProt P18031); test: Inhibition of PTP1B
# T2 sequence (P18031 whole entry): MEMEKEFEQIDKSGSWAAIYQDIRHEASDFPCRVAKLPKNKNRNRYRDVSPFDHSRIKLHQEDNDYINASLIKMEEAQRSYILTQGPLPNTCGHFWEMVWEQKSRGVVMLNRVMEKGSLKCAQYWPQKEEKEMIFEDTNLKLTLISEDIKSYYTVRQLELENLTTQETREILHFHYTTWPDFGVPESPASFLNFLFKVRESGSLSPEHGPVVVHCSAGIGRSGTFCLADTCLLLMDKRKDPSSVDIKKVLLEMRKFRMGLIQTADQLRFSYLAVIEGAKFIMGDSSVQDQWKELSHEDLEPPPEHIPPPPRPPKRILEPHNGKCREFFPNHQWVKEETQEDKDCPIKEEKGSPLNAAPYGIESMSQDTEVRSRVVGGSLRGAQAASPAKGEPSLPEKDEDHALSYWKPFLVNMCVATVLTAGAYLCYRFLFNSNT
# [7] = target: T1, Dual specificity protein phosphatase 6 (Homo sapiens); test: Inhibition of Dusp6 in Tg(dusp:EGFP)pt6 zebrafish assessed as increase in spry4 gene expression at 10 uM by RT-PCR
# [8] = target: T1, Dual specificity protein phosphatase 6 (Homo sapiens); test: Inhibition of Dusp6 in 10-somite stage Tg(dusp:EGFP)pt6 zebrafish assessed as increase in dusp6 FGF target gene expression in rhombomere 4 at 10 uM by RT-PCR
# [9] = target: T1, Dual specificity protein phosphatase 6 (Homo sapiens); test: Inhibition of Dusp6 basal phosphatase activity using 3-o-methylfluoro-rescein phosphate substrate in presence of ERK protein; conditions: concentration not given here
# Method in brief: (§2)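 Recombinant Dusp6 activity was followed as dephosphorylation of the small-molecule substrate 3-O-methylfluorescein phosphate, with or without ERK2 present to stimulate catalysis.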
# [10] = target: T1, Dual specificity protein phosphatase 6 (Homo sapiens); test: Inhibition of […] in Tg(dusp:EGFP);ace mutant zebrafish assessed as increase in FGF-signaling mediated d2EGFP fluorescence in mid-hindbrain boundary at 10 uM after 2 hrs
# Danio rerio [11] = species on record: Danio rerio; test: Inhibition of dusp7 gene expression in Tg(dusp:EGFP)pt6 zebrafish embryos; type: functional; conditions: Embryo
# Danio rerio [12] = species on record: Danio rerio; test: Inhibition of dusp4 gene expression in Tg(dusp:EGFP)pt6 zebrafish embryos; type: functional; conditions: Embryo
# [13] = target: T1, Dual specificity protein phosphatase 6 (Homo sapiens); test: Inhibition of Dusp6 in 1-cell stage Tg(dusp:EGFP)pt6 zebrafish embryos injected with spry4 mRNA assessed as sef gene expression restoring at 5 uM; method in brief: as §1
# [14] = Increase in transcription factor nkx2.5 gene in Tg(dusp:EGFP)pt6 zebrafish embryo anterior lateral plate mesoderm; type: functional, Danio rerio
# [15] = target: T3, Dual specificity protein phosphatase 5 (Homo sapiens) (UniProt Q16690); test: Inhibition of Dusp5
# T3 sequence (whole entry): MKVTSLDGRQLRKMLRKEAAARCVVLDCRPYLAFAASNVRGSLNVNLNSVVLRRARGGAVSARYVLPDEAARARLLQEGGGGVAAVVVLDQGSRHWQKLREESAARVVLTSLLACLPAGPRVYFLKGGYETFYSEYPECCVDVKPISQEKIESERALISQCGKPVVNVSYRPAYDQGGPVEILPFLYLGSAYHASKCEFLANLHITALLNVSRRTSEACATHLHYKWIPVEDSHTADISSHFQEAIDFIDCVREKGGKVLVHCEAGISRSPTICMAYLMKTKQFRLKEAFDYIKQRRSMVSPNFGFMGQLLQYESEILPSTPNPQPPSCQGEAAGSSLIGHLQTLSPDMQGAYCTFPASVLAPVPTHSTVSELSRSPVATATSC
# [16] = target: T1, Dual specificity protein phosphatase 6 (Homo sapiens); test: Inhibition of Dusp6 basal phosphatase activity using 3-o-methylfluoro-rescein phosphate substrate at 10:1 enzyme to ERK protein ration; conditions: concentration not given here
# [17] = target: T1, Dual specificity protein phosphatase 6 (Homo sapiens); test: Inhibition of Dusp6 in 10-somite stage Tg(dusp:EGFP)pt6 zebrafish assessed as increase in dusp6 FGF target gene expression in mid-hindbrain boundary at 10 uM by RT-PCR
# [18] = target: T1, Dual specificity protein phosphatase 6 (Homo sapiens); test: Inhibition of Dusp6 in Tg(dusp:EGFP)pt6 zebrafish assessed as increase in FGF-signaling mediated d2EGFP fluorescence at 10 uM after 2 hrs
# Method in brief: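 Tg(dusp6:EGFP)pt6 embryos from natural crosses were raised at 28.5°C to 24 hpf, then placed five per well in E3. Compound was added at 10 μM in 0.5% DMSO, with 0.5% DMSO as vehicle control. d2EGFP intensity was scored visually against vehicle-treated embryos. Assays were run three times, and at least four of five embryos had to share the phenotype.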
# Danio rerio [19] = species on record: Danio rerio; test: Inhibition of dusp22a gene expression in Tg(dusp:EGFP)pt6 zebrafish embryos; type: functional; conditions: Embryo
# [20] = target: T1, Dual specificity protein phosphatase 6 (Homo sapiens); test: Inhibition of Dusp6 in 1-somite stage Tg(dusp:EGFP)pt6 zebrafish assessed as increase in dusp6 FGF target gene expression in mid-hindbrain boundary at 10 uM by RT-PCR
# [21] = target: Dual specificity protein phosphatase 3 (Homo sapiens, UniProt P51452); test: Inhibition of Dusp3/VHR
# Sequence of Dual specificity protein phosphatase 3 (P51452 whole entry): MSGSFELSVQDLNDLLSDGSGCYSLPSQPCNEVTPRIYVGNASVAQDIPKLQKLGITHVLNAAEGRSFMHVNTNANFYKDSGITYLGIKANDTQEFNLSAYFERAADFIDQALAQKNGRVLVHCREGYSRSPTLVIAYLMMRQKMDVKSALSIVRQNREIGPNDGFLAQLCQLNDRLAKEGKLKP
# [22] = target: T1, Dual specificity protein phosphatase 6 (Homo sapiens); test: Inhibition of Dusp6 in 1-somite stage Tg(dusp:EGFP)pt6 zebrafish assessed as increase in dusp6 FGF target gene expression in tailbud at 10 uM by RT-PCR
# [23] = target: T1, Dual specificity protein phosphatase 6 (Homo sapiens); test: Inhibition of Dusp6 in Tg(dusp:EGFP)pt6 zebrafish assessed as increase in il17rd gene expression at 10 uM by RT-PCR
# [24] = target: T1, Dual specificity protein phosphatase 6 (Homo sapiens); test: Inhibition of Dusp6 basal phosphatase activity using 3-o-methylfluoro-rescein phosphate substrate; method in brief: as §2
# Danio rerio [25] = species on record: Danio rerio; test: Increase in cardiac cmlc2 expression in 18-somite stage Tg(dusp:EGFP)pt6 zebrafish embryo
# Danio rerio [26] = species on record: Danio rerio; test: Increase in cardiac myl7 expression in 18-somite stage Tg(dusp:EGFP)pt6 zebrafish embryo
# [27] = target: T4, Dual specificity protein phosphatase 6 (Homo sapiens, UniProt Q16828); test: Inhibition of Myc-tagged human Dusp6 expressed in TPA-induced human HeLa cells assessed as decrease in dephosphorylation of pERK measured by immunostaining; type: cell-based
# T4 sequence (Q16828 whole entry): T1 sequence (whole entry)
# Method in brief: (§3)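 HeLa cells (2,000 per collagen-coated well; DMEM, 10% FBS, 37°C, 5% CO2) were transfected with human c-Myc-Dusp1 or c-Myc-Dusp6. After 20 h, quadruplicate wells received ten two-fold concentrations of compound for 15 min, then TPA (500 ng/ml) for 15 min. Cells were fixed and immunostained for pERK and c-Myc, and 1000 Myc-gated cells were imaged. pERK restoration was expressed as Kolmogorov-Smirnov values normalized to vehicle-treated transfected wells. Six independent experiments were run.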
# [28] = target: T5, Dual specificity protein phosphatase 1 (Homo sapiens, UniProt P28562); test: Inhibition of Myc-tagged human Dusp1 expressed in TPA-induced human HeLa cells assessed as decrease in dephosphorylation of pERK measured by immunostaining; type: cell-based; method in brief: as §3
# T5 sequence (P28562 whole entry): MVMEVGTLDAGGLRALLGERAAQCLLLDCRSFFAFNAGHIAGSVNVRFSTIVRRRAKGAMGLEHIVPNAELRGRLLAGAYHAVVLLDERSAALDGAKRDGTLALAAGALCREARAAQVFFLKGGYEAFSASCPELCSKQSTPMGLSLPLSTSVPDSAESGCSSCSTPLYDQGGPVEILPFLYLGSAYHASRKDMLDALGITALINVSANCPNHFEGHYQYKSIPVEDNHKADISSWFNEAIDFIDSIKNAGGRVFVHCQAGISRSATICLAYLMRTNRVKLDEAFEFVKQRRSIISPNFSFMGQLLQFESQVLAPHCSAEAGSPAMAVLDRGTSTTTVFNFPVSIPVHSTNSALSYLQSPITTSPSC
# Danio rerio [29] = species on record: Danio rerio; test: Induction of cardiac tissue expansion in larval stage Tg(dusp:EGFP)pt6 zebrafish embryo after 8 hrs; type: functional, tissue-based
# [30] = target: T1, Dual specificity protein phosphatase 6 (Homo sapiens); test: Inhibition of Dusp6 in Tg(dusp:EGFP)pt6 zebrafish assessed as increase in engrailed 2b in prospective mid-hindbrain boundary at 10 uM by RT-PCR
# Danio rerio [31] = species on record: Danio rerio; test: Increase in cardiac hand2 expression in 10-somite stage Tg(dusp:EGFP)pt6 zebrafish embryo; type: functional
# [32] = target: T1, Dual specificity protein phosphatase 6 (Homo sapiens); test: Inhibition of Dusp6 in Tg(dusp:EGFP)pt6 zebrafish embryo assessed as reduction in scl gene expression; conditions: concentration not given here
# [33] = target: T1, Dual specificity protein phosphatase 6 (Homo sapiens); test: Inhibition of Dusp6 in 10-somite stage Tg(dusp:EGFP)pt6 zebrafish assessed as increase in dusp6 FGF target gene expression in tailbud at 10 uM by RT-PCR
# Danio rerio [34] = species on record: Danio rerio; test: Inhibition of dusp1 gene expression in Tg(dusp:EGFP)pt6 zebrafish embryos; type: functional; conditions: Embryo
# [35] = target: T6, M-phase inducer phosphatase 2 (Homo sapiens, UniProt P30305); test: Inhibition of Cdc25B
# T6 sequence (P30305 whole entry): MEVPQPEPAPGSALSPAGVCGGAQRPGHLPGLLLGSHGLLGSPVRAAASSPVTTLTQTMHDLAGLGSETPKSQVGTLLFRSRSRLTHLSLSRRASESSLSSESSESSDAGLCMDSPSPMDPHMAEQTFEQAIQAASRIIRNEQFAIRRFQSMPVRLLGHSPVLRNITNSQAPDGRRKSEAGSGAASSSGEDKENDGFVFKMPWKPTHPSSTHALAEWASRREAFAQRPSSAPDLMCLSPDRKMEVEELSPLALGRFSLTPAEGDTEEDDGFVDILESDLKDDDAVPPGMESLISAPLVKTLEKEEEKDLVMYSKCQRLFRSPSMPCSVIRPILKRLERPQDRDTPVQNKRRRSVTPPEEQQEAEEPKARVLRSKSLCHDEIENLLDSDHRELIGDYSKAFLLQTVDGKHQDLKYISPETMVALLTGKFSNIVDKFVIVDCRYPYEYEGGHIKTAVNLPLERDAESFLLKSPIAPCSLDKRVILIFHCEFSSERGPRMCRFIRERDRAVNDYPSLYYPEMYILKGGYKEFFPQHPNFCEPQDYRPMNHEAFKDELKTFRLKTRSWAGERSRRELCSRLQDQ
# [36] = target: T1, Dual specificity protein phosphatase 6 (Homo sapiens); test: Inhibition of Dusp6 in Tg(dusp:EGFP)pt6 zebrafish embryo assessed as reduction in etv2 gene expression
# [37] = target: T7, Dual specificity protein phosphatase 1 (Homo sapiens) (UniProt P28562); test: Inhibition of Myc-tagged human Dusp1 expressed in TPA-induced human HeLa cells assessed as decrease in dephosphorylation of pERK measured at 100 uM by immunostaining; type: cell-based
# T7 sequence (whole entry): T5 sequence (P28562 whole entry)
smiles,measurement,setting,value
O=C1/C(=C/c2ccccc2)C(NC2CCCCC2)c2ccccc21 (stereo not drawn),inhibition,[1],inactive
same,inhibition,Danio rerio [2],Active
same,Activity,[3],81%
same,inhibition,[4],Active
same,inhibition,[5],Active
same,IC50,[6],Not Active
same,inhibition,[7],Active
same,inhibition,[8],Active
same,inhibition,[9],57%
same,inhibition,[10],inactive
same,inhibition,Danio rerio [11],Active
same,inhibition,Danio rerio [12],Active
same,inhibition,[13],inactive
same,Activity,[14],91%
same,inhibition,[15],inactive
same,inhibition,[16],30%
same,inhibition,[17],Active
same,inhibition,[18],Dose-dependent effect
same,inhibition,Danio rerio [19],Active
same,inhibition,[20],Active
same,IC50,[21],Not Active
same,inhibition,[22],Active
same,inhibition,[23],Active
same,inhibition,[24],inactive
same,Activity,Danio rerio [25],81%
same,Activity,Danio rerio [26],81%
same,IC50,[27],12.3 µM
same,IC50,[28],11.5 µM
same,Activity,Danio rerio [29],Active
same,inhibition,[30],Active
same,Activity,Danio rerio [31],32%
same,inhibition,[32],93%
same,inhibition,[33],Active
same,inhibition,Danio rerio [34],Active
same,IC50,[35],Not Active
same,inhibition,[36],Active
O=C1CC(NC2CCCCC2)c2ccccc21 (stereo not drawn),inhibition,[4],inactive
same,inhibition,[37],inactive
